Assay results pooled from the literature.
Compare with care: the assays were run in different laboratories.
Target: Vascular endothelial growth factor receptor 3 (FLT4, Homo sapiens, UniProt P35916)

SMILES	read-out	mode	method	tested at	measurement	result
CN1CCN(C(=O)c2ccc(NC(=O)Nc3ccc(N(C)c4ccnc(Nc5ccc(CS(C)(=O)=O)cc5)n4)cc3)cc2)CC1	binding	–	competition with immobilised ligand	1 µM	remaining binding	2%
C=CC(=O)N1CCC([C@@H]2CCNc3c(C(N)=O)c(-c4ccc(Oc5ccccc5)cc4)nn32)CC1	cell-free assay	–	–	1 µM	inhibition	12%
CCCCC(=O)Nc1ccc(-c2ccc3ncn(CCC)c(=O)c3c2)cn1	binding	–	competition with immobilised ligand	0.5 µM	remaining binding	100%
O=C1C=C(Nc2ccc(OCc3cn(Cc4ccc(Br)cc4)nn3)cc2)C(=O)c2ccccc21	enzyme activity	inhibitor	radiometric	10 µM	inhibition	26%
COc1ccc2oc(-c3ccc4nc(N)oc4c3)c/c(=N\c3ccccc3NC(=O)CCN)c2c1	binding	–	–	1 µM	remaining binding	105%
COc1ccc2[nH]c3c4[nH]c5ccc(OC)cc5c4c4c(c3c2c1)C(=O)NC4=O	binding	–	competition with immobilised ligand	1 µM	remaining binding	71%
CC#CC(=O)N1CCC[C@H]1c1nc(-c2ccc(C(=O)Nc3ccccn3)cc2)c2c(N)nccn12	enzyme activity	inhibitor	–	1 µM	inhibition	0%
C1=C/COCc2cc(ccc2OCCN2CCCC2)Nc2nccc(n2)-c2cccc(c2)COC/1	binding	–	–	0.1 µM	remaining binding	69%
